SKKanGAS inh: S. pyogenes SKKanGAS growth inhibitors in kanamycin, primary screen, streptokinase expression inhibitor project, SKKanGAS strain, BacTiter-Glo luminescence. 6 h. inhibition, % at 7.5 µM. 300,000 tested, 1.3% active. AID 1662, 2009;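 active = mean replicate score, as percent of positive control median, at least 50; inconclusive = mean below 50 but one replicate at or above 50; inactive = mean and every replicate below 50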;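 note: strain carries kanamycin resistance gene driven by streptokinase promoter and grows in 40 µg/ml kanamycin; loss of luminescence reflects streptokinase promoter inhibition or plain growth inhibition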
T cruzi inh: inhibitors of intracellular T. cruzi growth, primary screen, luminescence, NIH3T3 host cells | T. cruzi beta-gal in NIH3T3, 90 h | 300,000 tested, 1.4% active | AID 1885, 2009 | inhibition, % (concentration not given with the values);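 active = mean inhibition across valid replicates above about 55%, limit read from the data; inconclusive = mean below that limit but half or more replicates reach it; inactive = mean below it, under half of replicates reach it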;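 note: signal also drops with host cell toxicity which is not excluded here; higher percent means less beta-gal luminescence so fewer parasites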
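Test system: β-gal T. cruzi (Tulahuen C4) inside NIH/3T3 cells / Quantity: 5,000 cells/well / Measured by: luminescence from GalScreen with 0.05% NP40, read after 60 min / Medium: DMEM plus 2% FBS / Measure: parasite load inhibition, % / Reagent: Tulahuen C4 trypomastigotes, 5000/well / Schedule: co-culture of at least 90 h after 3 h attachment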
aSyn 5UTR inh: MLPCN primary screen, SNCA 5' untranslated region | inhibition, % (tested at 7.5 µM) | 300,000 tested, 0.82% active | AID 1813, 2009 | alpha-synuclein 5'UTR reporter, inhibitor activity; in the data active = inhibition above about 60%; inconclusive = no clear call, values can overlap the other calls;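 note: H4 neuroglioblastoma cells stably carrying SNCA 5'UTR luciferase fusion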
CSC inhib: cancer stem cell viability inhibitors, primary screen, luminescence. cancer stem cell-like cells viability. 300,000 tested, 1.1% active. inhibition, % at 7.5 µM; in the data active = inhibition above about 75%; inconclusive = no clear call, values can overlap the other calls; tested in HMLE shEcad cells
Mdm2 MdmX PPI: inhibitors of human Mdm2-MdmX association, primary screen, cell-based, luminescence, split luciferase, SaOS-2, uHTS. Protein Mdm4 (Homo sapiens) + E3 ubiquitin-protein ligase Mdm2 (Homo sapiens), …. SaOS-2 split-luciferase Mdm2/MdmX complementation. inhibition, % at 8 µM. 330,000 tested, 3% active. AID 485346, 2010;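 active = inhibition of at least 50% at 8 µM in the primary screen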
A number is an active result; 0 = inactive; ? = inconclusive; - = not tested or not shown. Sampled rows, rich in hits. Any-hit rate of the full collection: about 5.4%.

SMILES	SKKanGAS inh	T cruzi inh	aSyn 5UTR inh	CSC inhib	Mdm2 MdmX PPI
CCCC(NC(=O)C(C)Sc1nnnn1C1CC1)c1ccccc1 (configuration not stated)	-	-	-	-	0
O=C(O)CCCN1C(=O)/C(=C\C(Cl)=C\c2ccccc2)SC1=S	65	0	0	79	-
c1ccc(Cn2nnc3c(NCc4ccc5c(c4)OCO5)nc(C4CC4)nc32)cc1	0	0	0	0	0
O=C(CCNc1ccc(F)cc1)c1cc2ccccc2o1	0	73	0	0	0
CCN(CC)CCN(C(=O)CCS(=O)(=O)c1ccccc1)c1nc2cc(C)cc(C)c2s1	?	72	0	0	0
COc1ccc(N(CC(=O)Nc2cc(Cl)ccc2OC)S(=O)(=O)c2c(C)noc2C)cc1	0	0	71	0	0
CCOc1ccc2nc(NC(=O)c3ccco3)sc2c1	0	0	0	0	0
COc1ccc(-n2c(-c3ccc(Br)cc3)c[n+]3c2SC(C)C3)cc1 (configuration not stated)	0	90	0	-	0
COc1cccc(C(=O)Nc2ccc(C3CC3(Cl)Cl)cc2)c1 (configuration not stated)	0	0	0	91.0	0
CN(C)CCN(C(=O)c1ccc2c(c1)OCCO2)c1nc2ccc(Cl)cc2s1	0	56.7	0	0	0
COC(=O)Cc1coc2cc(OC)ccc12	-	-	-	0	0
Cc1ccc(-c2csc3ncnc(NS(=O)(=O)c4ccc(Cl)cc4)c23)cc1	?	0	0	82	0
COc1ccc(Cl)cc1C(=O)Nc1ccc(NC(C)=O)cc1	0	0	0	0	0
COc1cc(OC)c2c(-c3ccccc3)cc(=O)oc2c1C(CC(=O)N1CCCC1)c1ccc2c(c1)OCO2 (configuration not stated)	0	0	0	0	0
COc1ccc(/C=C/C(=O)NC(=S)NNC(=O)c2cc(OC)c(OC)c(OC)c2)cc1	101	0	0	0	0
O=C(CSc1ncccn1)NCc1cccs1	0	0	0	0	0
O=C(Nc1ccc(N2CCOCC2)cc1N1CCOCC1)c1cccc([N+](=O)[O-])c1	0	0	0	0	0
CCO[C@@H]1OC(C(=O)N2CCN(Cc3ccc4c(c3)OCO4)CC2)=C[C@H](C2CCCCC2)[C@H]1CCCO	0	72	0	0	0
COc1ccc(CCc2nnc(CCC(=O)NCc3cnc4ccccn34)o2)cc1	0	0	0	0	0
COCCN=c1scc(-c2cccs2)n1/N=C/c1ccc(O)c(O)c1O	0	0	67	0	0
COc1ccc(C(=O)Nc2nnc(S(=O)(=O)N(C)Cc3ccc(F)cc3)s2)cc1OC	0	0	0	0	0
COCCn1nnnc1C(CC(C)C)N1CCN(c2nc3ccccc3s2)CC1 (configuration not stated)	0	0	0	0	0
CCCCn1c(SCC(=O)N2c3ccccc3CCc3ccccc32)nc2c1c(=O)n(C)c(=O)n2C	0	0	74	0	0
Cc1ccccc1C(=O)OC1CCN(C)CC1	0	59	0	0	0
CN1CCN(c2ccc(S(=O)(=O)N3CCCCC3)cc2NC(=O)COc2cccc(Cl)c2)CC1	0	66	0	0	0
SMILES	SKKanGAS inh	T cruzi inh	aSyn 5UTR inh	CSC inhib	Mdm2 MdmX PPI
O=C(CCCCCn1c(=S)[nH]c2ccc(N3CCOCC3)cc2c1=O)NC1CCN(Cc2ccccc2)CC1	0	65	0	0	0
C=CCOc1ccc(/C=C2\SC(N)=NC2=O)cc1OC	0	0	0	0	0
CC(=O)c1sc(N/N=C\c2c(O)ccc3ccccc23)nc1C	49.9	0	0	0	0
CCOC(=O)N1CCN(S(=O)(=O)c2c(C)nc3scc(C)n3c2=O)CC1	0	0	0	0	0
CC#CCN(CC#CC)S(=O)(=O)c1ccc(-n2cnnn2)c(OC)c1	0	0	0	0	0
CCN1CCN(c2cc3c(cc2F)c(=O)c(C(=O)O)cn3C2CC2)CC1	103	0	0	0	0
COc1ccc(C2C3=C(Nc4ncnn42)c2ccccc2CCC3)cc1 (configuration not stated)	0	0	0	0	0
CCN(CC)c1ccc(/C=N/Nc2nc3ccccc3[nH]2)cc1	95	0	0	-	-
CCCn1c(=O)c(C(=O)N/N=C/c2ccccc2F)c(O)c2ccccc21	0	0	0	-	0
CC(C)CC1NC(=O)N(CC(=O)Nc2cc(S(=O)(=O)N3CCOCC3)ccc2Cl)C1=O (configuration not stated)	-	-	-	0	0
O=C(COC(=O)Cc1c(F)cccc1Cl)NC1CCS(=O)(=O)C1 (configuration not stated)	0	0	0	0	0
COc1ccc(N=C2C(=Nc3ccc(OC)cc3)N(c3ccc(N(C)C)cc3)C(=S)N2c2ccc(OC)cc2)cc1	0	0	99	0	0
Cc1cc(C)c(CSc2ncc(-c3ccc([N+](=O)[O-])cc3)[nH]2)c(C)c1	73	58	0	0	0
COc1cc(NC(=S)NCCC(c2ccccc2)c2ccccc2)cc(OC)c1	0	62	0	-	0
NC(=O)C1CCN(C(=O)c2ccc3c(=O)n(Cc4ccco4)c(SCc4ccc([N+](=O)[O-])cc4)nc3c2)CC1	0	0	0	0	0
Cc1ccccc1C(=O)Nc1ccccc1N1CCN(C(=O)c2ccccc2)CC1	55	0	0	0	0
COc1ccc(OC)c(S(=O)(=O)NC(C)(C)C)c1	0	0	0	-	0
COc1ccc(S(=O)(=O)NCCc2nnc3ccc(SCC(=O)Nc4nc(C)cs4)nn23)cc1	0	0	0	0	0
COCc1cc(S(=O)c2ccc(Cl)cc2)nc(C)n1 (configuration not stated)	0	61.3	0	-	-
CC(=O)c1ccc(N2CCN(c3ccc(S(=O)(=O)NCCN(C)C)cc3[N+](=O)[O-])CC2)cc1	0	59	0	0	0
CN1CCc2c(sc3c2c(=O)n(-c2ccccc2)c2nnc(SCc4ccccc4)n32)C1	0	71	0	-	0
COCCCn1c(O)c(/C=C2\N=C(C#N)C(=Nc3ccc(C)cc3)O2)sc1=S	53	0	0	0	0
COc1c(N2CCN(C(=S)Nc3ccc(F)cc3)C(C)C2)c(F)cc2c(=O)c(C(=O)O)cn(C3CC3)c12 (configuration not stated)	115	0	0	0	0
Cc1cc(C)c2c(N)c(C(=O)NN3CC(=O)N(c4cccc(Cl)c4)CC3=O)sc2n1	0	0	0	0	0
COc1ccc(-c2sc3ccc(OC)cc3c2-c2ccc(OC)nc2)cc1	-	-	-	0	0
Cc1cccc(CSC(=N)N)c1	0	0	0	0	0
O=[N+]([O-])c1ccc(SCc2ccncc2)nc1	0	0	0	0	0
COc1ccc(/C=N/NC(=S)Nc2ccccc2[N+](=O)[O-])cc1O	0	0	0	89	-
O=C(Nc1ccc(F)cc1)NC1CCN(Cc2ccccc2)CC1	0	60	0	0	0

Compound activity from PubChem BioAssay.
